pEC50: −log10 of the molar value.
Experiments:
[1] = Antiproliferative activity against human NCI/ADR-RES cells after 48 hrs by SRB assay; type: functional
Outline: (§1)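 Cells grown in RPMI 1640 with 5% FBS, with penicillin/streptomycin in experimental cultures. Exposed in triplicate to 0.25, 2.5, 25 and 250 µg/mL in DMSO/RPMI for 48 h at 37 °C under 5% CO2. Plates were TCA-fixed before (T0) and after treatment, then stained with sulforhodamine B and read at 540 nm. GI50 was obtained by non-linear regression against untreated growth. Doxorubicin served as positive control.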

Human alphaherpesvirus 1 = assay: Antiviral activity against Herpes simplex type I KOS; type: functional; settings: Human alphaherpesvirus 1, KOS
[2] = Antiproliferative activity against human MCF7 cells after 48 hrs by SRB assay; type: functional; settings: MCF7, 48 h; outline: as §1
[3] = Cell cycle arrest in human 786-0 cells assessed as accumulation at G2/M phase at 6.25 uM after 24 hrs by propidium iodide staining-based flow cytometry (Rvb=36.5+/-1.1%); type: functional
Outline: (§2)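 786-0 cells seeded at 3×10^4 cells/mL and grown 24 h, then serum-starved 24 h to synchronise. Treated in DMSO/RPMI for 24 h alongside DMSO vehicle and colchicine control. 1×10^5 cells in PBS were stained with propidium iodide for 20 min in the dark at room temperature, then analysed by flow cytometry. Results are mean ± standard error % cells from three experiments in triplicate; ANOVA/Tukey.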

786-0 [4] = assay: Induction of apoptosis in human 786-0 cells assessed as necrotic cells at 25 uM after 15 hrs by Annexin V/7-AAD staining based flow cytometry; type: functional
Outline: (§3)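 786-0 cells seeded at 3×10^4 cells/mL and grown 24 h at 37 °C under 5% CO2. Exposed to 25 µM in DMSO/RPMI for 15, 18 or 24 h against DMSO vehicle. Results are mean ± standard error from three experiments in triplicate.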

[5] = Antiproliferative activity against human OVCAR3 cells after 48 hrs by SRB assay; type: functional; settings: OVCAR-3, 48 h; outline: as §1
[6] = Cell cycle arrest in human 786-0 cells assessed as accumulation at G1 phase at 6.25 uM after 24 hrs by propidium iodide staining-based flow cytometry (Rvb=47.1+/-1%); type: functional; outline: as §2
786-0 [7] = assay: Induction of apoptosis in human 786-0 cells assessed as necrotic cells at 25 uM after 18 hrs by Annexin V/7-AAD staining based flow cytometry; type: functional; outline: as §3
[8] = Antiproliferative activity against human 786-0 cells after 48 hrs by SRB assay; type: functional; settings: 786-0, 48 h; outline: as §1
[9] = Cell cycle arrest in human 786-0 cells assessed as accumulation at S phase at 12.5 uM after 24 hrs by propidium iodide staining-based flow cytometry (Rvb=12.6+/-0.7%); type: functional; outline: as §2
786-0 [10] = assay: Induction of apoptosis in human 786-0 cells assessed as late apoptotic or necrotic cells at 25 uM after 18 hrs by 7-AAD staining based flow cytometry; type: functional; outline: as §3
[11] = Cell cycle arrest in human 786-0 cells assessed as accumulation at G1 phase at 12.5 uM after 24 hrs by propidium iodide staining-based flow cytometry (Rvb=47.1+/-1%); type: functional; outline: as §2
[12] = Antiproliferative activity against human HT-29 cells after 48 hrs by SRB assay; type: functional; settings: HT-29, 48 h; outline: as §1
[13] = Cell cycle arrest in human 786-0 cells assessed as accumulation at G2/M phase at 12.5 uM after 24 hrs by propidium iodide staining-based flow cytometry (Rvb=36.5+/-1.1%); type: functional; outline: as §2
[14] = Cytotoxicity against human 786-0 cells after 48 hrs by SRB assay; type: functional; settings: 786-0, 48 h
Outline: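 Sulforhodamine B assay in RPMI 1640 with 5% FBS. Triplicate exposures to 0.25–250 µg/mL in DMSO/RPMI for 48 h at 37 °C under 5% CO2. T0 and treated plates were fixed with 50% TCA and absorbance read at 540 nm. Parameters: TGI is total growth inhibition; LC50 is the concentration killing 50% of cells. Doxorubicin served as control.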

[15] = Cell cycle arrest in human 786-0 cells assessed as accumulation at sub-G1 phase at 6.25 uM after 24 hrs by propidium iodide staining-based flow cytometry (Rvb=3.7+/-0.9%); type: functional; outline: as §2
786-0 [16] = assay: Induction of apoptosis in human 786-0 cells assessed as necrotic cells at 25 uM after 24 hrs by Annexin V/7-AAD staining based flow cytometry; type: functional; outline: as §3
[17] = Cell cycle arrest in human 786-0 cells assessed as accumulation at sub-G1 phase at 12.5 uM after 24 hrs by propidium iodide staining-based flow cytometry (Rvb=3.7+/-0.9%); type: functional; outline: as §2
[18] = Selectivity index, ratio of CC50 for Herpes simplex type I KOS infected African green monkey Vero cells to EC50 for Herpes simplex virus type 1 KOS; type: toxicity, cell-based; settings: Herpes simplex virus type 1 KOS infected Vero cells, read-out: Ratio CC50/EC50
Outline: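 SI calculated as CC50/EC50. CC50 is the 50% cytotoxic concentration on Vero cells by sulforhodamine B, tested in triplicate from 0.1 to 1000 µg/mL. EC50 is the concentration protecting 50% of cells against HSV-1, with acyclovir as HSV-1 standard and drug-free cells as control.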

[19] = Cytotoxicity against African green monkey Vero cells after 48 hrs by SRB assay; type: toxicity, cell-based; settings: chlorocebus sabaeus
Outline: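 Vero (ATCC CCL81) cells grown in DMEM with 10% FBS and gentamicin at 37°C, 5% CO2. Cells exposed in triplicate to 1000, 500, 100, 10, 1 and 0.1 µg/mL, with untreated cells as control. Viability read by sulforhodamine B colorimetry. CC50 is the concentration giving 50% cytotoxicity.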

786-0 [20] = assay: Induction of apoptosis in human 786-0 cells assessed as late apoptotic or necrotic cells at 25 uM after 24 hrs by 7-AAD staining based flow cytometry; type: functional; outline: as §3
786-0 [21] = assay: Induction of apoptosis in human 786-0 cells assessed as late apoptotic or necrotic cells at 25 uM after 15 hrs by 7-AAD staining based flow cytometry; type: functional; outline: as §3
[22] = Antiproliferative activity against human NCI-H460 cells after 48 hrs by SRB assay; type: functional; settings: NCI-H460, 48 h; outline: as §1
[23] = Cell cycle arrest in human 786-0 cells assessed as accumulation at S phase at 6.25 uM after 24 hrs by propidium iodide staining-based flow cytometry (Rvb=12.6+/-0.7%); type: functional; outline: as §2

SMILES: CN(C)c1ccc(-c2nc(C(=O)N/N=C3/NC(=O)CS3)cc3c2[nH]c2ccccc23)cc1
- GI50 [1]: 480 nM
- pEC50 (Human alphaherpesvirus 1): 4.01
- GI50 [2]: 2930 nM
- Activity [3]: 37%
- Activity (786-0 [4]): 3.6%
- GI50 [5]: 1270 nM
- Activity [6]: 48.7%
- Activity (786-0 [7]): 34.4%
- GI50 [8]: 1600 nM
- Activity [9]: 12.4%
- Activity (786-0 [10]): 34.7%
- Activity [11]: 40.5%
- GI50 [12]: 5.04 µM
- Activity [13]: 31.8%
- TGI [14]: 13 µM
- CC50 ([14]; read-out: LC50 (the source's name)): 105 µM
- Activity [15]: 2.3%
- Activity (786-0 [16]): 38.7%
- Activity [17]: 15.3%
- selectivity ratio [18]: 18
- CC50 at 48 h [19]: 1.74 mM
- Activity (786-0 [20]): 36.6%
- Activity (786-0 [21]): 3.9%
- GI50 [22]: 1440 nM
- Activity [23]: 11.9%
